The results in this text go back to ChEMBL document CHEMBL2146375, “Synthesis and evaluation of indole-containing 3,5-diarylisoxazoles as potential pro-apoptotic antitumour agents” (Eur J Med Chem, 2012).

Data set [1] is described as follows: Cytotoxicity against human COLO320 cells assessed as cell viability after 72 hrs by WST-1 assay. The data set is classed as functional, cell-based. The following applies: COLO 320, 72 h. Summed up:
(§1)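 Cells grown in DMEM with L-glutamine (2 mM), 10% foetal bovine serum, 2.5% horse serum and penicillin/streptomycin at 37 °C under 5% CO₂. Seeded at 2 × 10³ cells/well and exposed to compound for 72 h, with DMSO ≤0.2% final. WST-1 added, absorbance read at 450 nm, and % reduction vs control calculated. IC₅₀ and Emax from nonlinear least-squares curve fit. Mean ± SEM, n = 3.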
(Formazan colour is commonly taken as a measure of viable cells.)

The test system of data set [2] is Calu-3. Briefly: Cytotoxicity against human Calu3 cells assessed as cell viability after 72 hrs by WST-1 assay. The data set is classed as functional, cell-based. Particulars: Calu-3, 72 h. Summed up:
as §1

For data set [3], the system named is Calu-3. Briefly: Induction of apoptosis in human Calu3 cells assessed as induction of caspase-3/7 at 10 uM after 4 hrs by spectrofluorimetry relative to control. Format: functional. Particulars: in the assay text read “at 20 uM” for “at 10 uM”. The gist of the method:
(§2)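 Cells seeded at 7 × 10³/well and treated with compound for 4 h. Apo-ONE homogeneous caspase-3/7 substrate then added. Fluorescence read at excitation 485 nm and emission 530 nm. Result given as the ratio of treated-cell signal to vehicle-only cells.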

Data set [4] in a line: Cytotoxicity against human BSMC cells assessed as cell viability at 20 uM after 72 hrs by WST-1 assay. Format: cell-based. Summed up: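 Normal human bronchial smooth muscle cells grown in DMEM with 10% FBS and exposed to compound for 72 h. Viability compared with untreated control.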
In another data set the test system is COLO 320. Briefly: Induction of apoptosis in human COLO320 cells assessed as induction of caspase-3/7 at 20 uM after 4 hrs by spectrofluorimetry relative to control. Particulars: in the assay text read “at 10 uM” for “at 20 uM”. Format: functional. Summed up:
as §2

Some results are limits rather than exact numbers.

Usually IC50 stands for the concentration at which inhibition is half-maximal. Take `COc1ccc2[nH]c(-c3cc(-c4cccc(F)c4)on3)cc2c1`: the IC50 (in data set [1]; in the data set with Calu-3 [2]) was over 100 µM each time.

For `COc1ccc(-c2cc(-c3cc4ccccc4n3C)on2)cc1`, the IC50 (in data set [1]; in the data set with Calu-3 [2]) was over 100 µM throughout.

For the compound `COc1ccc(-c2cc(-c3c(Cl)c4ccccc4n3C)no2)cc1`, the IC50 was determined as 78.1 µM in data set [1] and 60.9 µM with Calu-3 [2].

Consider `Cn1c(-c2cc(-c3ccc(C(F)(F)F)cc3)on2)c(Cl)c2ccccc21`, for which the IC50 (in data set [1]; with Calu-3 [2]) was over 100 µM throughout.

With `COc1ccc(-c2cc(-c3cc4ccccc4n3C)no2)cc1`, the IC50 (in data set [1]; in the data set on Calu-3 [2]) was over 100 µM throughout.

Take `O=c1[nH]cc(F)c(=O)[nH]1` [FLUOROURACIL]: the IC50 in data set [1] worked out at 12.5 µM.

For the compound `COc1cccc(-c2cc(-c3cc4cc(OC)ccc4[nH]3)no2)c1`, the IC50 (in data set [1]; in the data set with Calu-3 [2]) was over 100 µM in each case.

As to `Fc1ccc(-c2cc(-c3ccc4[nH]ccc4c3)on2)cc1`, the “fold change (FC)” value in the data set with Calu-3 [3] is recorded as 1.94; with COLO 320, 1.81. Besides, the IC50 amounted to 13.9 µM in data set [1] and 16.8 µM in the data set with Calu-3 [2]. Moreover, the Activity entry in data set [4] is listed as “Toxic”.

As to `Cn1c(-c2cc(-c3ccc(F)cc3)no2)cc2ccccc21`, the IC50 (in data set [1]; in the data set on Calu-3 [2]) was over 100 µM in each case.

Consider `COc1ccc(-c2cc(-c3cc4ccccc4[nH]3)no2)cc1`, for which the IC50 (in data set [1]; with Calu-3 [2]) was over 100 µM each time.

Take `COc1cccc(-c2cc(-c3cc4ccccc4[nH]3)no2)c1`: the IC50 (in data set [1]; with Calu-3 [2]) was over 100 µM each time.

For `COc1cc(-c2cc(-c3ccc4[nH]ccc4c3)on2)cc(OC)c1OC`, the “fold change (FC)” value in the data set on Calu-3 [3] is listed as 3.39; with COLO 320 it was 2.38. The figures for the IC50 (in data set [1]; in the data set with Calu-3 [2]) were 9 µM and 13.3 µM, respectively. Further, the Activity result in data set [4] is listed as “Non-toxic”.

Turning to `Cn1c(-c2cc(-c3cccc(F)c3)on2)cc2ccccc21`, the IC50 (in data set [1]; in the data set on Calu-3 [2]) was over 100 µM throughout.

Consider `COC(=O)c1ccc(-c2cc(-c3ccc4[nH]ccc4c3)on2)cc1`, for which the concentration for half-maximal inhibition (IC50) (in data set [1]; in the data set on Calu-3 [2]) was over 100 µM in each case.

In the case of `COc1ccc(-c2cc(-c3ccc4[nH]ccc4c3)on2)cc1`, the “fold change (FC)” value worked out at 2.44 with Calu-3 [3] and 2.18 in the data set with COLO 320. Besides, the values for the IC50 (in data set [1]; in the data set on Calu-3 [2]) were 13.5 µM and 22.5 µM, respectively. The Activity entry in data set [4] is given as “Non-toxic”.

In the case of `O=[N+]([O-])c1ccc(-c2cc(-c3ccc4[nH]ccc4c3)on2)cc1`, the “fold change (FC)” value with Calu-3 [3] is reported as 2.84; in the data set with COLO 320 it was 3.76. The IC50 came to 14 µM in data set [1] and 25.8 µM in the data set on Calu-3 [2]. Besides, the Activity result in data set [4] is recorded as “Toxic”.

Take `COc1cccc(-c2cc(-c3cc4ccccc4n3C)no2)c1`: the IC50 in data set [1] is 69.5 µM; in the data set with Calu-3 [2] it was 17.3 µM.

For `COc1cccc(-c2cc(-c3cc4ccccc4n3C)on2)c1`, the IC50 (in data set [1]; with Calu-3 [2]) was over 100 µM each time.

`COc1ccc2[nH]c(-c3cc(-c4cccc(F)c4)no3)cc2c1`: the IC50 is over 100 µM in data set [1] and 97.9 µM in the data set on Calu-3 [2].
